These results are taken from ChEMBL document CHEMBL1141607, “Design, synthesis, and in vitro photodynamic activities of benzochloroporphyrin derivatives as tumor photosensitizers” (Bioorg Med Chem Lett, 2008).

Values after ≈ are worked out from the molar mass of the structure shown. Active and inactive are the calls of the source. The calls are words filed in the database; no cut-off is given here.

In assay [1] the test system is Bel-7402. Nature of the assay: Cytotoxicity against human BEL-7402 cells assessed as photo-induced growth inhibition after 24 hrs in dark by MTT assay. Type of assay: functional, cell-based. Conditions: Bel-7402, 24 h. The procedure, abridged:
(§1)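 Human hepatoma BEL-7402 cells were incubated with compound (0.03125–2.5 µg/mL) in the dark for 24 h at 37 °C. Cells in the light arm were then irradiated with a 670 nm laser at 10 J/cm² (56 mW/cm² for 3 min); dark-arm cells were not irradiated. Cells were then incubated for 24 h at 37 °C and survival was read by MTT in triplicate. IC50 was reported with 95% confidence limits.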

Assay [2] concerns Bel-7402. Briefly: Induction of apoptosis in human BEL-7402 cells […] by methyl green-pyronin staining method. Type of assay: functional, cell-based.
Assay [3] has as its system Bel-7402. Briefly: Cytotoxicity against human BEL-7402 cells assessed as photo-induced growth inhibition upto 2.5 ug/mL after 24 hrs in dark by MTT assay. Type of assay: functional. Also on record: scale not given: the % may be the effect or the level left. The procedure, abridged:
as §1
For orientation: Tetrazolium assays rely on reduction of a dye to a coloured formazan, in cell work by metabolically active cells.

What is called IC50 is the concentration at which inhibition is half-maximal. With `CCC1=C(C)c2cc3[nH]c(cc4nc(c5c6[nH]c(cc1n2)c(C)c6C(=O)C5C(=O)OC)C(CCC(=O)OC)=C4C)[C@@]1(C)C3=CC=C(C(=O)OC)[C@H]1C(=O)OC` (some centres undefined), the IC50 in the assay with Bel-7402 [1] turned out to be 0.26 µg/mL (≈ 0.348 µM). In addition, in the assay with Bel-7402 [2], the result was Active. In addition, in the assay on Bel-7402 [3], the Activity is listed as over 92%.

Regarding `CCC1=C(C)c2cc3[nH]c(cc4nc(c(C)c5[nH]c(cc1n2)c(C)c5C(=O)OC)C(CCC(=O)OC)=C4C)[C@@]1(C)C3=CC=C(C(=O)OC)[C@H]1C(=O)OC`, the IC50 in the assay on Bel-7402 [1] was 0.47 µg/mL (≈ 0.652 µM). In addition, in the assay on Bel-7402 [3], the Activity is over 92%.

Turning to `CCC1=C(C)c2cc3[nH]c(cc4nc(c(C(=O)OC)c5[nH]c(cc1n2)c(C)c5C(=O)OC)C(CCC(=O)OC)=C4C)[C@@]1(C)C3=CC=C(C(=O)OC)[C@H]1C(=O)OC`, the concentration for half-maximal inhibition (IC50) in the assay on Bel-7402 [1] was 0.27 µg/mL (≈ 0.353 µM). In addition, the Activity with Bel-7402 [3] is reported as over 92%.

Take `CCC1=C(C)c2cc3[nH]c(cc4nc(c(CC(=O)OC)c5[nH]c(cc1n2)c(C)c5C(=O)OC)C(CCC(=O)OC)=C4C)[C@@]1(C)C3=CC=C(C(=O)OC)[C@H]1C(=O)OC`: the half-maximal inhibitory concentration (IC50) in the assay with Bel-7402 [1] turned out to be 1.32 µg/mL (≈ 1.69 µM). Moreover, the Activity in the assay with Bel-7402 [3] is on record as over 92%.
